The source made the active and inactive calls. No cut-off for these calls is given here.
Legend:
[1] = molecular target: Tyrosine-protein kinase FRK (Homo sapiens) (UniProt P42685); test: Binding affinity to wild-type human partial length FRK (A215 to F503 residues) expressed in bacterial expression system at 100 nM by Kinomescan method relative to control
[2] = molecular target: High affinity nerve growth factor receptor (Homo sapiens, UniProt P04629); test: Inhibition of recombinant human His-tagged TRKA cytoplasmic domain (441 to 796 residues) expressed in baculovirus expression system using peptide substrate preincubated for 60 mins followed by substrate addition by microfluidic assay
[3] = molecular target: Macrophage colony-stimulating factor 1 receptor (Homo sapiens, UniProt P07333); test: Inhibition of recombinant human His-tagged CSF1R cytoplasmic domain (538 to 910 residues) expressed in baculovirus expression system using peptide substrate preincubated for 60 mins followed by substrate addition by microfluidic assay
[4] = test system: Proto-oncogene tyrosine-protein kinase receptor Ret (Homo sapiens), P07949 [V804L]; test: Inhibition of RET isoform 9 V804L mutant (unknown origin) expressed in rat Rat1 assessed as reduction in RET phosphorylation at Y905 residue at 1 to 100 nM measured after 2 hrs by Western blot analysis; format: cell-based
How it was run: (§1)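 Serum-starved RAT1 (RET point mutants) or NIH3T3 (RET rearrangements) cells expressing short RET-9 isoform, treated 2 h; 50 μg total lysate immunoblotted with anti-phospho-Y1062 and anti-phospho-Y905 RET antibodies, normalized to total RET; ECL detection. Compound from 50 mM DMSO stock diluted in growth medium.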

[5] = molecular target: Centrosomal protein 43/RET (Homo sapiens) (UniProt P07949+O95684); test: Inhibition of FGFR1OP/RET isoform 9 (unknown origin) expressed in mouse NIH/3T3 cells assessed as reduction in RET phosphorylation at Y905 residue at 1 to 100 nM measured after 2 hrs by Western blot analysis; format: cell-based; how it was run: as §1
[6] = molecular target: T1, Coiled-coil domain-containing protein 6/Tyrosine-protein kinase receptor RET (Homo sapiens) (UniProt P07949+Q16204); test: Inhibition of CCDC6/RET in human TPC1 cells assessed as reduction in RET phosphorylation at Y1062 residue at 0.3 to 30 nM measured after 2 hrs by Western blot analysis; format: cell-based
[7] = molecular target: T1, Coiled-coil domain-containing protein 6/Tyrosine-protein kinase receptor RET (Homo sapiens); test: Inhibition of CCDC6/RET in human TPC1 cells assessed as reduction in SHC phosphorylation at 0.3 to 30 nM measured after 2 hrs by Western blot analysis; format: cell-based
[8] = molecular target: T2, SHC-transforming protein 1 (Homo sapiens) (UniProt P29353); test: Effect on SHC phosphorylation in RET deficient human BCPAP cells at 1 to 100 nM measured after 2 hrs by western blot analysis; format: cell-based
T2 sequence (whole entry): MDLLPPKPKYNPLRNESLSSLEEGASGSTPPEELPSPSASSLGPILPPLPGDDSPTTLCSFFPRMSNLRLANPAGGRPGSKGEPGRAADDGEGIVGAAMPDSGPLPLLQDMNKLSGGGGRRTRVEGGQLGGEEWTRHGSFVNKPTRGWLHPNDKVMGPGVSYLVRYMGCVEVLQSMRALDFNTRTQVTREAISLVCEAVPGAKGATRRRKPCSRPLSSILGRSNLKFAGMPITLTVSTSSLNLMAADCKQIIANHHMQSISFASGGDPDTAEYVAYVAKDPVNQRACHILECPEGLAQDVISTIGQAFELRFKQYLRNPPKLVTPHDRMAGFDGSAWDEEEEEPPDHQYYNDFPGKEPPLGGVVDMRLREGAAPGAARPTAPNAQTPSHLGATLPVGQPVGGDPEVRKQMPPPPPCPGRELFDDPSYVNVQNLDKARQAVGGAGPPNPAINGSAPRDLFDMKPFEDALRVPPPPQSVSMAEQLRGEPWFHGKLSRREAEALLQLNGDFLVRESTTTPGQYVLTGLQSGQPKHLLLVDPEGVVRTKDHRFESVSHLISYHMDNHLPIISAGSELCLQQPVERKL

[9] = test system: PC-9; test: Cytotoxicity against RET deficient human PC9 cells supplemented with fresh medium containing compound for every 2 to 3 days measured during compound dosing; format: functional, cell-based
How it was run: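 Human RET-negative lines were seeded in six-well plates at 10000 cells/well, in 5% FCS (Nthy-ori-3-1) or 10% FCS (BCPAP, 8505-C, CALU-1, A549, PC-9). Drug or vehicle was added the day after plating, with medium changed every 2–3 days. Cells were counted every 2–3 days. IC50 was fitted from the last day of the growth curves.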

[10] = test system: Mus musculus; test: In vivo inhibition of RET isoform 9 C634R mutant transfected in mouse NIH/3T3 cells implanted BALB/c nu/nu mouse assessed as reduction in RET phosphorylation at Y1062 residue in tumor at 1 mg/kg, po administered once daily via gavage for 3 days measured 3 hrs post-last dose by Western blot analysis; format: functional, organism-based
[11] = test system: Mus musculus; test: In vivo inhibition of RET isoform 9 C634R mutant transfected in mouse NIH/3T3 cells implanted BALB/c nu/nu mouse assessed as reduction in RET phosphorylation at Y905 residue in tumor at 1 mg/kg, po administered once daily via gavage for 3 days measured 3 hrs post-last dose by Western blot analysis; format: functional, organism-based

T1 sequence (P07949 29-1114 limits assumed): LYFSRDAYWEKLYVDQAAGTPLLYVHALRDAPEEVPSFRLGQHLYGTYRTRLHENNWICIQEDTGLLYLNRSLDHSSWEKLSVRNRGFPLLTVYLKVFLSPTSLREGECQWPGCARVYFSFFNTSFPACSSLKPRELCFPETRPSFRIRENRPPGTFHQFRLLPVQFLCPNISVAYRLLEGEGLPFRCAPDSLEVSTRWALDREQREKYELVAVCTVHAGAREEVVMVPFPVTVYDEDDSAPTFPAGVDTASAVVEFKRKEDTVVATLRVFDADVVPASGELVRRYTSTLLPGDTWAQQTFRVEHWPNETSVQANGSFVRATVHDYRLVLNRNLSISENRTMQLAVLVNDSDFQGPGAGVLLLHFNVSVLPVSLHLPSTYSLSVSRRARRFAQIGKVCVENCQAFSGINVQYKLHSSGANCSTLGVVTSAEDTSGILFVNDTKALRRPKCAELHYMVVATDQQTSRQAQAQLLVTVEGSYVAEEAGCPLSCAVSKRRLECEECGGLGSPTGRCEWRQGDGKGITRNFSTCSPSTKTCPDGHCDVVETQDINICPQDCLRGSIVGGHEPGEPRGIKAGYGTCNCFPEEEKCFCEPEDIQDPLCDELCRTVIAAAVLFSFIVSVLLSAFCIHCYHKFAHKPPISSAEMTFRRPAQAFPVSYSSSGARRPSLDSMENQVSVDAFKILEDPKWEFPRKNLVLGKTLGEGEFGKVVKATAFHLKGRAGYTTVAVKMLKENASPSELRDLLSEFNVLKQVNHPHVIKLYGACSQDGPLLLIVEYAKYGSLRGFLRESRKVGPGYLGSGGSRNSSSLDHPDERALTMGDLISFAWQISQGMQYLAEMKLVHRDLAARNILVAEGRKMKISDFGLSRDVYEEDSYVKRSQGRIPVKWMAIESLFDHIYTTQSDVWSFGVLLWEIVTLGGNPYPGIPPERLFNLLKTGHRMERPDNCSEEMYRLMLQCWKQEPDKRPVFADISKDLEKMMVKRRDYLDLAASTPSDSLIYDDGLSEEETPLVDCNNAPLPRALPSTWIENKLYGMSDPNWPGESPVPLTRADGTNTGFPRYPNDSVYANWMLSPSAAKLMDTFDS
T1 sequence (Q16204 2-474 partner limits assumed): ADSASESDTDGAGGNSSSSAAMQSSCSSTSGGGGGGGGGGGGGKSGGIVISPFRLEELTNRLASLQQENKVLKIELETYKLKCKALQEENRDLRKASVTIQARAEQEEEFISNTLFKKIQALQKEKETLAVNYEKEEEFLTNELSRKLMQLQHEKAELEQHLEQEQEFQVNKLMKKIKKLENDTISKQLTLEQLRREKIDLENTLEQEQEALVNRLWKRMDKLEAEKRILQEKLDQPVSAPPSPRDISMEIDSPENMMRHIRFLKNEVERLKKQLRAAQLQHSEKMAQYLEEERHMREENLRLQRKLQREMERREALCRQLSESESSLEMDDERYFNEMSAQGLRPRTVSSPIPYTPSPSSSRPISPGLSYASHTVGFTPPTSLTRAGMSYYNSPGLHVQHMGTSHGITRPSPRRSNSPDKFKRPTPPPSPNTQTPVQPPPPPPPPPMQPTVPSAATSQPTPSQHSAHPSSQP
Sequence of Centrosomal protein 43/RET (Homo sapiens) (O95684 whole entry, looked up, the tested form may be a part, canonical isoform): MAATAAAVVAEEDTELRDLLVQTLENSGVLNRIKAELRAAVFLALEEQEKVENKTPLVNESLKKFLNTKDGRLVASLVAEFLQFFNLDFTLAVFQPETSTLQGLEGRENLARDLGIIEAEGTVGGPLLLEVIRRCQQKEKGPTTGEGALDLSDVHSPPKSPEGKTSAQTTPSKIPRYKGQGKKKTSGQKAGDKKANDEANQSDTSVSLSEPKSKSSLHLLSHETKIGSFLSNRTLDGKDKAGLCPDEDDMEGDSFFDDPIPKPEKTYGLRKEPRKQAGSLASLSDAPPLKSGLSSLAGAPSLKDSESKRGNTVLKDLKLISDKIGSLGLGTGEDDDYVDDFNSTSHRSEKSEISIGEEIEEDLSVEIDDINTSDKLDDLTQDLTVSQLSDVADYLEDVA
Sequence of Centrosomal protein 43/RET (Homo sapiens) (P07949 whole entry, looked up, the tested form may be a part, canonical isoform): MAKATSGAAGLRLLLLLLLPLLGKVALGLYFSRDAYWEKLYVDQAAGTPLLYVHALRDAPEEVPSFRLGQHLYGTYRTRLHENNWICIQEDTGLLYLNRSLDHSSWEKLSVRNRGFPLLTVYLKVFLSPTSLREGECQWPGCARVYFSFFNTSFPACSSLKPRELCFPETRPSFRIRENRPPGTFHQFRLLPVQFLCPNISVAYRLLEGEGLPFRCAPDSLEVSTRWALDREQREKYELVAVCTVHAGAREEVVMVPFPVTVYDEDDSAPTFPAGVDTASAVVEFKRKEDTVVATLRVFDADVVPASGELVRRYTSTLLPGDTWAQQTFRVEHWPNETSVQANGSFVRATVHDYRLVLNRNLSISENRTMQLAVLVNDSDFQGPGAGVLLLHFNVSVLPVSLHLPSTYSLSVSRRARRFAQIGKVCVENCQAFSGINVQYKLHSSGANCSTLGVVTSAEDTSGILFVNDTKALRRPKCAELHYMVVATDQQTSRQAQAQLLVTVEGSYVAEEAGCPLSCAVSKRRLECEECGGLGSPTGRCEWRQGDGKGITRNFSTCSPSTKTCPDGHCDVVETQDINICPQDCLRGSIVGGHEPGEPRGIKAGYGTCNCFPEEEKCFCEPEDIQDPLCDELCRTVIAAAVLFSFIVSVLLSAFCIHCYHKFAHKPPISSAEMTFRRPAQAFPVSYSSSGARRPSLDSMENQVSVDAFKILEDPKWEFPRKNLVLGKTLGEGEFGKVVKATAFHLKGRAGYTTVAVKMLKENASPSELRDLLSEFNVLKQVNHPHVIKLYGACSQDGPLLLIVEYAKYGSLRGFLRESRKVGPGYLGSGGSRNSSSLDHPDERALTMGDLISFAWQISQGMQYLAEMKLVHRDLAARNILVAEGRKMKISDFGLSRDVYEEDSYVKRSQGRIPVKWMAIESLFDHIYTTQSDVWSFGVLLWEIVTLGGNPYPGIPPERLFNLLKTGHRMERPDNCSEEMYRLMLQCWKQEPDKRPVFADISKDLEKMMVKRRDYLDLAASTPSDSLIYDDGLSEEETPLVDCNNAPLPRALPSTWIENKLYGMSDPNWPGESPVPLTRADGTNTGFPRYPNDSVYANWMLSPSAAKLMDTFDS
Sequence of Macrophage colony-stimulating factor 1 receptor (P07333 whole entry, the tested form may be a part, canonical isoform): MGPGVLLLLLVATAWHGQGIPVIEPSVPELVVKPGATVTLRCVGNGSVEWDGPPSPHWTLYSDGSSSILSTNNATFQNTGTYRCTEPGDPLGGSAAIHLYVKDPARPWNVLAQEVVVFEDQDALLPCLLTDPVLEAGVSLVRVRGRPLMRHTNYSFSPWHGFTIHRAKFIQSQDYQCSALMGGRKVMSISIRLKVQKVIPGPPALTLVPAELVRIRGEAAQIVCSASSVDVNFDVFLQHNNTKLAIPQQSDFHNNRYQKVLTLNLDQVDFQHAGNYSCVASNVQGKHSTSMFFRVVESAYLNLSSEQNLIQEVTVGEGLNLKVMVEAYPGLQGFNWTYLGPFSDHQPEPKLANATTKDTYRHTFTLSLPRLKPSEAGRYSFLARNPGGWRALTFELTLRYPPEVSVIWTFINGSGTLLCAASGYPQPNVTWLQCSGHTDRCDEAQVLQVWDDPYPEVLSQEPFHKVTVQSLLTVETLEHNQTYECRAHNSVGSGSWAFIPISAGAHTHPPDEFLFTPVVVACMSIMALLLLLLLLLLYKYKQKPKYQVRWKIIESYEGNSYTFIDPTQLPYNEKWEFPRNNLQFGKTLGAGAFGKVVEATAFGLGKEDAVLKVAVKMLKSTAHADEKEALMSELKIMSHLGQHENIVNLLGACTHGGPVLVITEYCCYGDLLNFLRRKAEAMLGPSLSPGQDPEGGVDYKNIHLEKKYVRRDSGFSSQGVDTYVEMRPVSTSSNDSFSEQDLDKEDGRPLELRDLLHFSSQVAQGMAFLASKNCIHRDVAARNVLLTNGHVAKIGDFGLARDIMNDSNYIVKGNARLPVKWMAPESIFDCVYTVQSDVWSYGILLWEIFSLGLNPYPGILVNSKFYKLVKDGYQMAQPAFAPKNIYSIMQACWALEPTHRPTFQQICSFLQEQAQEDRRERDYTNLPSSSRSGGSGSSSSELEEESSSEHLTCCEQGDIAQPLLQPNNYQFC
Sequence of Tyrosine-protein kinase FRK (Homo sapiens) (P42685 whole entry, the tested form may be a part): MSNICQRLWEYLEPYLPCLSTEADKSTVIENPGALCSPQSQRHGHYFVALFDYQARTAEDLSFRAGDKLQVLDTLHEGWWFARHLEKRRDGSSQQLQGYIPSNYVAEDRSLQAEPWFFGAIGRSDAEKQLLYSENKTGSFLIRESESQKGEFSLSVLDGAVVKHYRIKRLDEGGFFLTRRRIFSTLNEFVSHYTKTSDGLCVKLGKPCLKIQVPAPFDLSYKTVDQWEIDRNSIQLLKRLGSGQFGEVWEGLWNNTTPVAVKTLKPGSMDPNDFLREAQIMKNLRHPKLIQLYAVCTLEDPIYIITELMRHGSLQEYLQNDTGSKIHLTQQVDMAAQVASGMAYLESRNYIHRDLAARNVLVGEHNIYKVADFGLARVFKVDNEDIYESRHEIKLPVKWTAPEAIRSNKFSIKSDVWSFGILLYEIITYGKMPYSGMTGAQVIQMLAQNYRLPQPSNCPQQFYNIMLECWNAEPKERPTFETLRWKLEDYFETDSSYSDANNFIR
Sequence of Proto-oncogene tyrosine-protein kinase receptor Ret (Homo sapiens), P07949 [V804L] (P07949 whole entry V804L, canonical isoform): as the sequence (P07949 whole entry, looked up, the tested form may be a part, canonical isoform) above, with V804L counted along it

Structure (SMILES): CC(C)(C)c1cc(NC(=O)Cc2ccc(-n3cnc4cc(-c5ccc(S(C)(=O)=O)cc5)ccc43)cc2)no1
- Activity [1]: > 90%
- IC50 [2]: 32 nM
- IC50 [3]: 46 nM
- inhibition [4]: Active
- inhibition [5]: Active
- inhibition [6]: Active
- inhibition [7]: Active
- Activity [8]: inactive
- IC50 [9]: > 100 nM
- inhibition [10]: Active
- inhibition [11]: Active
